Measured values from ChEMBL document CHEMBL1240482, “Synthesis and antiproliferative evaluation of certain indeno[1,2-c]quinoline derivatives. Part 2” (J Med Chem, 2010).
pIC50: −log10 of the molar value. Activity calls are given as the source filed them. No cut-off for these calls is given here.

Columns and labels:
DNA topoisomerase 1 = target: T1, DNA topoisomerase 1 (Homo sapiens, UniProt P11387); experiment: Inhibition of human topoisomerase 1 assessed as decrease in pBR322 mobility on agarose gel by electrophoresis
T1 sequence (P11387 whole entry): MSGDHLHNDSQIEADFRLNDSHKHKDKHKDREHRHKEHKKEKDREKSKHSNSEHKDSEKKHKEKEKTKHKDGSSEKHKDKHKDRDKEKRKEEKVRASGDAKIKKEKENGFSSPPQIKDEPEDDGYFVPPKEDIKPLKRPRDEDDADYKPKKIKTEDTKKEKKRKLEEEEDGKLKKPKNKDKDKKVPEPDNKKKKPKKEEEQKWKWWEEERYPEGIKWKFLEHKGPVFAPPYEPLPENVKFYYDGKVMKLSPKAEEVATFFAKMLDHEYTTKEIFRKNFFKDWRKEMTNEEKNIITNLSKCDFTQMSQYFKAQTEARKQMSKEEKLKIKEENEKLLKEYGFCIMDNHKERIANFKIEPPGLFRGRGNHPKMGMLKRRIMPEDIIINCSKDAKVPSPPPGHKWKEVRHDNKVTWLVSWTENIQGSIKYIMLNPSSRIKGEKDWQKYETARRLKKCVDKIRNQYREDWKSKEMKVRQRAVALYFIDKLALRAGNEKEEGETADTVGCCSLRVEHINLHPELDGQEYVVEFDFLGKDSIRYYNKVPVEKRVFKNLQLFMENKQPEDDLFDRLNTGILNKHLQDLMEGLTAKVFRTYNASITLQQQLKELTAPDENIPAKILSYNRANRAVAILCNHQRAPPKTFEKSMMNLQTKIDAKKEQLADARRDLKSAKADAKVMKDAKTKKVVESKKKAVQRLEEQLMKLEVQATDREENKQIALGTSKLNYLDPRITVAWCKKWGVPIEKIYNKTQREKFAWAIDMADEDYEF
Outline: (§1)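 Enzyme preincubated with compound before DNA addition; reaction run 30 min at 37 °C and stopped with SDS. Products resolved on 1% agarose, stained with ethidium bromide, quantified by densitometry.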

[1] = Cytotoxicity against human Detroit 551 cells after 48 hrs by MTT assay; type: cell-based
Outline: (§2)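 Cells grown in DMEM with 10% FBS at 37 °C and 5% CO2, seeded at 5 × 10^3 per well and allowed 24 h before drug. Serial dilutions from DMSO stocks applied for 48 h. MTT (2 mg/mL in PBS) added for 2 h, formazan dissolved in DMSO, absorbance read at 570 nm. GI50 interpolated by linear regression from at least three points in the 20-80% range; three independent experiments.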

Homo sapiens = species on record: Homo sapiens; experiment: Inhibition of human topoisomerase 2 assessed as decrease in pBR322 mobility on agarose gel at 10 uM by electrophoresis; outline: as §1
SAS [2] = experiment: Selectivity index, ratio of IC50 for human Detroit 551 cells to IC50 for human SAS cells; type: functional
Detroit 551 [3] = experiment: Selectivity index, ratio of IC50 for human Detroit 551 cells to IC50 for human PC3 cells; type: functional
SAS [4] = experiment: Cytotoxicity against human SAS cells after 48 hrs by MTT assay; type: functional; outline: as §2
HeLa [5] = experiment: Cytotoxicity against human HeLa cells after 48 hrs by MTT assay; type: functional; outline: as §2
Detroit 551 [6] = experiment: Selectivity index, ratio of IC50 for human Detroit 551 cells to IC50 for human SKHep cells; type: functional
Detroit 551 [7] = experiment: Selectivity index, ratio of IC50 for human Detroit 551 cells to IC50 for human A549 cells; type: functional
Detroit 551 [8] = experiment: Selectivity index, ratio of IC50 for human Detroit 551 cells to IC50 for human BT-483 cells; type: functional
A549 = experiment: Cytotoxicity against human A549 cells after 48 hrs by MTT assay; type: functional; settings: A549, 48 h; outline: as §2
PC-3 = experiment: Cytotoxicity against human PC3 cells after 48 hrs by MTT assay; type: functional; settings: PC-3, 48 h; outline: as §2
[9] = Cytotoxicity against human BT-483 cells after 48 hrs by MTT assay; type: functional; settings: BT-483, 48 h; outline: as §2
HeLa [10] = experiment: Selectivity index, ratio of IC50 for human Detroit 551 cells to IC50 for human HeLa cells; type: functional
[11] = Cytotoxicity against human SKHep cells after 48 hrs by MTT assay; type: functional; outline: as §2
[12] = target: T2, DNA topoisomerase 1 (Homo sapiens) (UniProt P11387); experiment: Inhibition of human topoisomerase 1 assessed as decrease in pBR322 mobility on agarose gel at 10 uM by electrophoresis; outline: as §1
T2 sequence (whole entry): T1 sequence (P11387 whole entry)

[13] = Inhibition of human topoisomerase 2 assessed as decrease in pBR322 mobility on agarose gel by electrophoresis; outline: as §1
Nucleic Acid = experiment: Binding affinity to pBR322; type: nucleic-acid assay; settings: Escherichia coli

Row | Structure (SMILES) | pIC50 (DNA topoisomerase 1) | GI50 at 48 h [1] [µM] | inhibition (Homo sapiens) [%] | RatioGI50 (SAS [2]) | RatioGI50 (Detroit 551 [3]) | GI50 (SAS [4]) [µM] | GI50 (HeLa [5]; read-out: GI50) [µM] | GI50 (HeLa [5]; read-out: pGI50 (converted)) [µM] | RatioGI50 (Detroit 551 [6]) | RatioGI50 (Detroit 551 [7]) | RatioGI50 (Detroit 551 [8]) | GI50 (A549) [µM] | GI50 (PC-3) [µM] | GI50 [9] [µM] | RatioGI50 (HeLa [10]) | GI50 [11] [µM] | inhibition [12] [%] | pIC50 [13] | Activity (Nucleic Acid)
1 | COc1ccc2c(c1)/C(=N\OCCCN(C)C)c1c-2c(=O)[nH]c2ccccc12 | < 4.00 | 2.09 | – | – | – | – | – | – | – | – | – | – | – | – | – | – | – | – | –
2 | COc1ccc2c(c1)/C(=N\OCCCN(C)C)c1c-2cnc2ccccc12 | 4.40 | 3.45 | 75 | 0.57 | 0.61 | 6.1 | 1.11 | 1.12 | 3.22 | 1.89 | 3.71 | 1.83 | 5.65 | 0.93 | 3.11 | 1.07 | 5 | 4.88 | –
3 | COc1ccc2c(c1)/C(=N\OCCN1CCCC1)c1c-2c(N2CCNCC2)nc2ccccc12 | 4.89 | 1.47 | 74 | 0.6 | 0.44 | 2.43 | 0.57 | 0.575 | 2.16 | 4.63 | 1.03 | 0.5 | 3.37 | 1.43 | 2.58 | 0.68 | 48 | 5.19 | Active
4 | COc1ccc2c(c1)/C(=N\OCCN(C)C)c1c-2cnc2ccccc12 | 5.14 | 6.85 | 75 | 6.01 | 3.62 | 1.14 | 0.42 | 0.417 | 5.71 | 5.27 | 1.9 | 1.3 | 1.89 | 3.61 | 16.31 | 1.2 | 82 | 5.17 | Active
5 | COc1ccc2c(c1)/C(=N\O)c1c-2c(N2CCNCC2)nc2ccccc12 | – | – | – | – | – | – | – | 2.34 | – | – | – | – | – | – | – | – | – | – | –
6 | COc1ccc2c(c1)C(=O)c1c-2cnc2ccccc12 | < 4.00 | – | 0 | – | – | > 30 | 17.2 | 17.4 | – | – | – | 13.5 | > 30 | > 30 | – | > 30 | 0 | < 4.00 | –
7 | COc1cccc2c1C(=O)c1c(O)c3c(c(O)c1C2=O)C[C@@](O)(C(=O)CO)C[C@@H]3O[C@H]1C[C@H](N)[C@H](O)[C@H](C)O1 [DOXORUBICIN] | – | – | 85 | – | – | – | – | – | – | – | – | – | – | – | – | – | 35 | 5.72 | –
8 | CC[C@@]1(O)C(=O)OCc2c1cc1n(c2=O)Cc2cc3ccccc3nc2-1 [CAMPTOTHECIN] | – | 0.99 | 0 | – | – | – | 0.08 | – | – | – | – | – | – | 1.03 | – | – | – | < 4.00 | –
9 | COc1ccc2c(c1)/C(=N\OCCN1CCOCC1)c1c-2c(O)nc2ccccc12 | < 4.00 | – | 0 | – | – | 16.5 | 5.02 | 5.01 | – | – | – | > 30 | 13.6 | 6.04 | – | 10.4 | 0 | < 4.00 | –
10 | COc1ccc2c(c1)/C(=N\OCCN1CCOCC1)c1c-2c(N2CCNCC2)nc2ccccc12 | 4.89 | 2.6 | 100 | 0.38 | 0.4 | 6.93 | 0.78 | 0.776 | 2.65 | 1.18 | 0.69 | 2.2 | 6.47 | 3.75 | 3.33 | 0.98 | 40 | 5.22 | –
11 | COc1ccc2c(c1)/C(=N\OCCN1CCCCC1)c1c-2c(O)nc2ccccc12 | – | – | 0 | 1.39 | 1.31 | 5.39 | 0.84 | 0.832 | 1.75 | 1.08 | 4.72 | 6.95 | 5.74 | 1.59 | 8.93 | 4.28 | 0 | < 4.00 | Active
12 | COc1ccc2c(c1)/C(=N\OCCN1CCOCC1)c1c-2cnc2ccccc12 | < 4.00 | – | 0 | – | – | 15.7 | 16.9 | 17 | – | – | – | 28.2 | 7.81 | 10.2 | – | 20.8 | 0 | < 4.00 | –
13 | COc1ccc2c(c1)/C(=N\OCCN1CCCCC1)c1c-2c(N2CCNCC2)nc2ccccc12 | 4.94 | 2.3 | 68 | 0.4 | 0.41 | – | – | 0.776 | 1.46 | 2.64 | 0.57 | – | – | 4.03 | 2.95 | – | 45 | 5.10 | Active
14 | COc1ccc2c(c1)/C(=N\OCCCN(C)C)c1c-2c(N2CCNCC2)nc2ccccc12 | 5.18 | 2.77 | 88 | 0.56 | 0.52 | – | – | 0.372 | 0.94 | 7.29 | 2.02 | – | – | 1.37 | 7.49 | – | 70 | 5.39 | Active
15 | COc1ccc2c(c1)/C(=N\OCCCN(C)C)c1c-2c(O)nc2ccccc12 | – | – | 77 | 0.67 | 0.48 | 3.1 | 0.2 | 0.2 | 2.79 | 3.32 | 1.62 | 0.63 | 4.35 | 1.29 | 10.45 | 0.75 | 3 | 5.15 | Active
16 | COc1ccc2c(c1)/C(=N\OCCN1CCCCC1)c1c-2c(=O)[nH]c2ccccc12 | < 4.00 | 7.5 | – | – | – | – | – | – | – | – | – | – | – | – | – | – | – | – | –
17 | COc1ccc2c(c1)/C(=N\OCCN(C)C)c1c-2c(N2CCNCC2)nc2ccccc12 | 5.07 | 2.72 | 75 | 0.43 | 0.59 | – | – | 0.912 | 0.9 | 3.83 | 2.47 | – | – | 1.1 | 2.96 | – | 56 | 5.31 | Active
18 | COc1ccc2c(c1)/C(=N\O)c1c-2cnc2ccccc12 | – | – | – | – | – | > 30 | 11.4 | 11.5 | – | – | – | > 30 | > 30 | > 30 | – | 8.42 | – | – | –
